Results reported in ChEMBL document CHEMBL2146402, “Cytotoxic lignans from fruits of Cleistanthus indochinensis: synthesis of cleistantoxin derivatives” (J Nat Prod, 2012).
The source made the active and inactive calls. No cut-off for these calls is given here.

Columns and labels:
Format in all cases: functional, cell-based
[1] = tested on: KB; test: Cytotoxicity against human KB cells at 100 ug/mL after 72 hrs by neutral red assay
[2] = tested on: KB; test: Cytotoxicity against human KB cells after 72 hrs by neutral red assay
Procedure, shortened: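 KB human nasopharynx carcinoma cells grown in D-MEM with 10% fetal calf serum, 2 mM L-glutamine, penicillin G, streptomycin and gentamicin. Seeded at 3 × 10³ cells/mL and exposed to compounds (stocks in DMSO/H₂O 1:9) for 72 h at 37 °C in air/CO₂ 95:5. Living cells stained with neutral red, OD read at 540 nm. IC50 is the concentration reducing growth to 50% of control. Taxotere reference.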

[3] = tested on: MCF7; test: Cytotoxicity against human MCF7 cells
[4] = tested on: HT-29; test: Cytotoxicity against human HT-29 cells
[5] = Cytotoxicity against human MCF7/R cells; settings: MCF7R

SMILES | Activity [1] | IC50 [2] | other results
COc1c2c(cc3c1[C@H]1C(=O)OC[C@H]1[C@H](C(=O)NCc1ccc(Cl)c(Cl)c1)[C@@H]3c1ccc3c(c1)OCO3)OCO2 | inactive |  | 
COc1c2c(cc3c1[C@H]1C(=O)OC[C@H]1[C@H](C(=O)NCc1ccco1)[C@@H]3c1ccc3c(c1)OCO3)OCO2 | inactive |  | 
COc1c2c(cc3c1[C@H]1C(=O)OC[C@H]1[C@H](C(=O)N1CCCCC1)[C@@H]3c1ccc3c(c1)OCO3)OCO2 |  | 42 µg/mL | 
COc1c2c(cc3c1[C@H]1C(=O)OC[C@H]1[C@H](C(=O)O)[C@@H]3c1ccc3c(c1)OCO3)OCO2 | inactive |  | 
COc1c2c(cc3c1[C@H]1C(=O)OC[C@H]1[C@H](C(=O)NCc1ccc(F)cc1)[C@@H]3c1ccc3c(c1)OCO3)OCO2 | inactive |  | 
COc1c2c(cc3c1[C@H]1C(=O)OC[C@H]1[C@H](C(=O)NC1CCCC1)[C@@H]3c1ccc3c(c1)OCO3)OCO2 | inactive |  | 
COc1c2c(cc3c1[C@H]1C(=O)OC[C@H]1[C@H](C(=O)NC1CCCCCC1)[C@@H]3c1ccc3c(c1)OCO3)OCO2 |  | 26 µg/mL | 
COc1c2c(cc3c1[C@H](O)[C@H]1COC(=O)[C@@H]1[C@@H]3c1ccc3c(c1)OCO3)OCO2 [CLEISTANTOXIN] |  | 22 nM | IC50 [3]: 36 nM; IC50 [4]: 35 nM; IC50 [5]: 14 nM
COc1c2c(cc3c1[C@H]1C(=O)OC[C@H]1[C@H](C(=O)n1ccnc1)[C@@H]3c1ccc3c(c1)OCO3)OCO2 | inactive |  | 
COc1c2c(cc3c1[C@@H]1OC(=O)[C@H]([C@@H]3c3ccc4c(c3)OCO4)[C@@H]1CO)OCO2 [NEOCLEISTANTOXIN] |  | 1400 nM | 
COc1c2c(cc3c1[C@@H](C#N)[C@H]1COC(=O)[C@@H]1[C@@H]3c1ccc3c(c1)OCO3)OCO2 |  | 1.2 µg/mL | 
COc1c2c(cc3c1[C@H]1C(=O)OC[C@H]1[C@H](C(=O)N(Cc1ccccc1)Cc1ccccc1)[C@@H]3c1ccc3c(c1)OCO3)OCO2 | inactive |  | 
